The source of these data is ChEMBL document CHEMBL1125291, “New 8-(trifluoromethyl)-substituted quinolones. The benefits of the 8-fluoro group with reduced phototoxic risk” (1992).

The species entered for assay [1] is Mus musculus. The experiment in a line: Days of the first positive reaction in […] mice. Type of assay: functional. In a few lines:
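Phototoxic skin reaction test in depilated female CD-1 mice. A single oral dose (gavage) or subcutaneous dose was given, followed 1 h later by 3 h of UVA exposure (320–400 nm). The regimen was repeated for up to 4 consecutive days, with initial doses of 30, 100 and 300 mg/kg. PTD50 was derived by the probit method. The first day of positive reaction and the no-effect dose were taken from the raw data.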

Assay [2] is filed under the species Mus musculus. The assay can be described thus: Number of mice which show positive phototoxic reaction in 5 mice. The class given is functional.
For assay [3], the system named is Escherichia coli. The assay can be described thus: In vivo efficacy in mouse protection test in Escherichia coli Vogel administered by subcutaneous injection. The class given is functional. Conditions: Escherichia coli, sc; read-out: PD50. In a few lines:
(§1)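 Acute lethal systemic infections in female Charles River CD-1 mice. A single dose was given at challenge, orally by gavage or by subcutaneous injection. PD50 (median protective dose, mg/kg) was determined.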

Assay [4] deals with Escherichia coli. The assay can be described thus: In vivo efficacy in mouse protection test in Escherichia coli Vogel dose administered orally by gavage. Type of assay: functional. Conditions: Escherichia coli, po; read-out: PD50. An outline of the steps:
as §1

The test system of assay [5] is Escherichia coli. The assay can be described thus: Minimum inhibitory concentration (MIC) against gram negative bacteria Escherichia coli H-560. Type of assay: functional. The following applies: Escherichia coli; read-out: MIC. An outline of the steps: (§2)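 MICs were determined by standard broth microtitration against 11 Gram-positive and Gram-negative organisms, in µg/mL. Values come from duplicate or triplicate experiments and are accurate to ±50%.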

Assay [6] has as its system Escherichia coli. The experiment in a line: Minimum inhibitory concentration (MIC) against gram negative bacteria Escherichia coli Vogel. The class given is functional. Conditions: Escherichia coli; read-out: MIC. In a few lines: as §2
The next assay concerns Enterobacter cloacae. The assay can be described thus: Minimum inhibitory concentration (MIC) against gram negative bacteria Enterobacter cloacae MA-2646. Type of assay: functional.
For a further assay, the system named is Klebsiella pneumoniae. The experiment in a line: Minimum inhibitory concentration (MIC) against gram negative bacteria Klebsiella pneumoniae MGH-2. Type of assay: functional. Conditions: Klebsiella pneumoniae; read-out: MIC. An outline of the steps:
as §2

For assay [7], the species on record is Mus musculus. The assay can be described thus: Dose required to induce phototoxic reaction in 50% of mice by probit method at different dosage forms. The class given is functional.
The species entered for assay [8] is Mus musculus. The assay can be described thus: Dose which has no effect to induce phototoxic reaction in 50% of mice by probit method. Type of assay: functional.
Assay [9] has as its system Mus musculus. The assay can be described thus: Maximum tolerance dose was measured for phototoxic skin reaction by po administration. The class given is functional.
A short description of assay [10]: Minimum inhibitory concentration (MIC) against gram negative bacteria Prot. rettgeri M-1771. Type of assay: functional, Providencia rettgeri. The following applies: Providencia rettgeri; read-out: MIC. In a few lines: as §2
For a further assay, the system named is Pseudomonas aeruginosa. The experiment in a line: Minimum inhibitory concentration (MIC) against gram negative bacteria Pseudomonas aeruginosa UI-18. The class given is functional. Conditions: Pseudomonas aeruginosa; read-out: MIC. An outline of the steps: as §2
In assay [11] the test system is Streptococcus pyogenes. The experiment in a line: In vivo efficacy (s.c.) against Streptococcus pyogenes C-203 in mouse protection test. Type of assay: functional. Conditions: Streptococcus pyogenes, sc; read-out: PD50. An outline of the steps:
as §1

Assay [12] deals with Streptococcus pyogenes. The experiment in a line: In vivo efficacy (orally) against Streptococcus pyogenes C-203 in mouse protection test. The following applies: Streptococcus pyogenes, po; read-out: PD50. Type of assay: functional. In a few lines:
as §1

Assay [13] concerns Staphylococcus aureus. The experiment in a line: Minimum inhibitory concentration (MIC) against gram positive bacteria Staphylococcus aureus H-228. The class given is functional. The following applies: Staphylococcus aureus; read-out: MIC. An outline of the steps:
as §2

Assay [14] deals with Staphylococcus aureus. The assay can be described thus: Minimum inhibitory concentration (MIC) against gram positive bacteria Staphylococcus aureus UC-76. The following applies: Staphylococcus aureus; read-out: MIC. The class given is functional. In a few lines:
as §2

Another assay concerns Enterococcus faecalis. The experiment in a line: Minimum inhibitory concentration (MIC) against gram positive bacteria Streptococcus faecalis MGH-2. The class given is functional. The following applies: Enterococcus faecalis; read-out: MIC. In a few lines: as §2
Assay [15] concerns Streptococcus pneumoniae. The assay can be described thus: Minimum inhibitory concentration (MIC) against gram positive bacteria Streptococcus pneumoniae SV-1. The class given is functional. The following applies: Streptococcus pneumoniae; read-out: MIC. An outline of the steps: as §2
The subject of assay [16] is Streptococcus pyogenes. The experiment in a line: Minimum inhibitory concentration (MIC) against gram positive bacteria Streptococcus pyogenes C-203. The class given is functional. Conditions: Streptococcus pyogenes; read-out: MIC. An outline of the steps: as §2
Assay [17] relates to Streptococcus pneumoniae. The assay can be described thus: In vivo efficacy (s.c.) against Streptococcus pneumoniae SV-1 in mouse protection test. Conditions: Streptococcus pneumoniae, sc; read-out: PD50. Type of assay: functional. In a few lines: as §1
Assay [18] deals with Streptococcus pneumoniae. The assay can be described thus: In vivo efficacy (orally) against Streptococcus pneumoniae SV-1 in mouse protection test. The class given is functional. Conditions: Streptococcus pneumoniae, po; read-out: PD50. An outline of the steps: as §1

Molecules are shown by their SMILES. Values after ≈ are worked out from the molar mass of the structure shown.

As usually defined, the MIC is the smallest concentration in the dilution series that meets the test's criterion for growth inhibition. As a reminder, the MTD is the highest dose tested that stayed within the study's limit of toxicity. A higher MTD goes with better tolerability.

Take `CCNCC1CCN(c2cc3c(cc2F)c(=O)c(C(=O)O)cn3C2CC2)C1` (configuration not stated): the “Day of first positve reaction” value in the assay listed under Mus musculus [1] worked out at 0. Also, in the assay listed under Mus musculus [2], the “No. of pos rxns” value came out at 0. Also, the ED50 in the assay with Escherichia coli [3] was 2.4 mg/kg; with Escherichia coli [4], 35 mg/kg; with Streptococcus pyogenes [11], 4.5 mg/kg; in the assay with Streptococcus pyogenes [12], 46 mg/kg. Further, the minimum inhibitory concentration (MIC) came out at 0.05 µg/mL (≈ 0.134 µM) in the assay on Escherichia coli [5]; 0.2 µg/mL (≈ 0.536 µM) with Escherichia coli [6]; 0.4 µg/mL (≈ 1.07 µM) in the assay on Enterobacter cloacae; 0.2 µg/mL (≈ 0.536 µM) in the assay with Klebsiella pneumoniae; 0.8 µg/mL (≈ 2.14 µM) in assay [10]; 1.6 µg/mL (≈ 4.28 µM) in the assay on Pseudomonas aeruginosa. The MIC with Staphylococcus aureus [13] turned out to be 0.4 µg/mL (≈ 1.07 µM); in the assay on Staphylococcus aureus [14] it was 0.013 µg/mL (≈ 0.0348 µM); in the assay on Enterococcus faecalis, 0.2 µg/mL (≈ 0.536 µM); in the assay on Streptococcus pneumoniae [15], 0.2 µg/mL (≈ 0.536 µM); in the assay with Streptococcus pyogenes [16] it was 0.05 µg/mL (≈ 0.134 µM). In the assay filed under Mus musculus [7], the PTD50 was over 100 mg/kg. Moreover, the No effect dose in the assay filed under Mus musculus [8] was 100 mg/kg. Also, the MTD in the assay with Mus musculus [9] was 100 mg/kg.
Regarding `C[C@@H]1CN(c2c(F)cc3c(=O)c(C(=O)O)cn(C4CC4)c3c2F)CCN1`, the “Day of first positve reaction” value in the assay listed under Mus musculus [1] is on record as 4. The “No. of pos rxns” value in the assay listed under Mus musculus [2] was found to be 1. Further, the ED50 was found to be 0.2 mg/kg in the assay on Escherichia coli [3], 0.7 mg/kg in the assay on Escherichia coli [4], 7.2 mg/kg in the assay with Streptococcus pyogenes [11] and 14 mg/kg with Streptococcus pyogenes [12]. Further, the MIC in the assay with Escherichia coli [5] stood at 0.1 µg/mL (≈ 0.275 µM); in the assay with Escherichia coli [6], 0.025 µg/mL (≈ 0.0688 µM); in the assay on Enterobacter cloacae it was 0.025 µg/mL (≈ 0.0688 µM); with Klebsiella pneumoniae, 0.025 µg/mL (≈ 0.0688 µM); in [10], 0.1 µg/mL (≈ 0.275 µM); with Pseudomonas aeruginosa it was 0.4 µg/mL (≈ 1.1 µM). The MIC with Staphylococcus aureus [13] worked out at 0.2 µg/mL (≈ 0.55 µM); in the assay on Staphylococcus aureus [14], 0.1 µg/mL (≈ 0.275 µM); with Enterococcus faecalis, 0.4 µg/mL (≈ 1.1 µM); in the assay with Streptococcus pneumoniae [15] it was 0.4 µg/mL (≈ 1.1 µM); in the assay on Streptococcus pyogenes [16] it was 0.2 µg/mL (≈ 0.55 µM). Further, in the assay listed under Mus musculus [7], the PTD50 turned out to be 43 mg/kg. In the assay filed under Mus musculus [8], this molecule showed a No effect dose of under 30 mg/kg. This molecule also came in with an MTD in the assay on Mus musculus [9] of 30 mg/kg.
Turning to `NC1CCN(c2cc3c(cc2F)c(=O)c(C(=O)O)cn3C2CC2)CC1`, the “Day of first positve reaction” value in the assay listed under Mus musculus [1] turned out to be 0. Further, the “No. of pos rxns” value in the assay listed under Mus musculus [2] was found to be 0. Moreover, the values for the ED50 in the assay with Escherichia coli [3] and in the assay on Escherichia coli [4] were 3.8 mg/kg and 18 mg/kg, respectively. Moreover, the MIC in the assay on Escherichia coli [5] stood at 0.4 µg/mL (≈ 1.16 µM); in the assay on Escherichia coli [6], 0.4 µg/mL (≈ 1.16 µM); in the assay with Enterobacter cloacae, 0.4 µg/mL (≈ 1.16 µM); in the assay on Klebsiella pneumoniae, 0.8 µg/mL (≈ 2.32 µM); in assay [10], 1.6 µg/mL (≈ 4.63 µM); with Pseudomonas aeruginosa, 3.1 µg/mL (≈ 8.98 µM). In addition, the MIC was found to be 1.6 µg/mL (≈ 4.63 µM) with Staphylococcus aureus [13]; 0.2 µg/mL (≈ 0.579 µM) in the assay with Staphylococcus aureus [14]; 0.8 µg/mL (≈ 2.32 µM) in the assay on Enterococcus faecalis; 0.4 µg/mL (≈ 1.16 µM) with Streptococcus pneumoniae [15]; 0.4 µg/mL (≈ 1.16 µM) in the assay on Streptococcus pyogenes [16]. In the assay listed under Mus musculus [7], this molecule showed a PTD50 of over 100 mg/kg. In the assay listed under Mus musculus [8], this molecule returned a No effect dose of 100 mg/kg. In the assay on Mus musculus [9], this molecule yielded an MTD of 100 mg/kg.
Turning to `CC1(CN)CCN(c2c(F)cc3c(=O)c(C(=O)O)cn(C4CC4)c3c2F)C1` (configuration not stated), in the assay listed under Mus musculus [1], the “Day of first positve reaction” value was found to be 1. Also, the “No. of pos rxns” value in the assay filed under Mus musculus [2] amounted to 5. Moreover, the ED50 came to 3 mg/kg in the assay with Escherichia coli [3], 1.8 mg/kg with Escherichia coli [4], 0.3 mg/kg in the assay with Streptococcus pneumoniae [17] and 1.2 mg/kg in the assay with Streptococcus pneumoniae [18]. In addition, the MIC in the assay on Escherichia coli [5] worked out at 0.006 µg/mL (≈ 0.0159 µM); in the assay on Escherichia coli [6], 0.013 µg/mL (≈ 0.0344 µM); against Enterobacter cloacae it was 0.013 µg/mL (≈ 0.0344 µM); with Klebsiella pneumoniae it was 0.025 µg/mL (≈ 0.0662 µM); in assay [10], 0.05 µg/mL (≈ 0.132 µM); in the assay with Pseudomonas aeruginosa, 0.4 µg/mL (≈ 1.06 µM). For the same molecule, the MIC in the assay with Staphylococcus aureus [13] came out at 0.013 µg/mL (≈ 0.0344 µM); with Enterococcus faecalis, 0.006 µg/mL (≈ 0.0159 µM); with Streptococcus pneumoniae [15] it was 0.003 µg/mL (≈ 0.00795 µM); with Streptococcus pyogenes [16], 0.003 µg/mL (≈ 0.00795 µM). Besides, the PTD50 in the assay listed under Mus musculus [7] was under 30 mg/kg. Besides, the No effect dose in the assay filed under Mus musculus [8] is under 30 mg/kg. In addition, the MTD in the assay on Mus musculus [9] came to 30 mg/kg.
